High-throughput results as filed in PubChem BioAssay.
Furin inhibitor: human furin inhibition | purified furin, fluorogenic substrate cleavage | P09958 | inhibition, % at 20 µM or 30 µM | 220,000 compounds, 0.061% hits; in the data active = inhibition above about 25%
EP2 antag: EP2 receptor (human) inhibition. P43116. C6 glioma cells expressing human EP2, cAMP TR-FRET; cells stimulated with saturating PGE2. inhibition, % at 25 µM. 260,000 compounds, 0.52% hits. AID 1422;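 active = percent inhibition above 40 after rounding to a whole number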;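 note: rat C6 glioma host cells with rolipram phosphodiesterase inhibitor present; the protocol text gives 20 µM as final concentration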
JMJD2C inh: blocks human GASC-1 demethylase activity; Q9H3R0; GST-JMJD2C(1-420) H3K9me3 demethylation, DELFIA europium; 330,000 compounds, 0.069% hits; inhibition, % at 2.35 µM;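 active = more than half of a compound's replicate wells show inhibition beyond 50%, single wells judged on their own value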;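 note: signal counts dimethyl H3K9 product captured on neutravidin plate; 0% = median of DMSO wells and 100% = 0.3 times that DMSO median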
EP2 mod: EP2 receptor (human) modulation. P43116. EP2-expressing cells, cAMP HTRF FRET, PGE2 co-stimulation. induction, % at 25 µM. 260,000 compounds, 0.83% hits. AID 940;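 active = compounds whose cAMP rise, as percent of the full-agonist control response, exceeds 60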;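 note: rat C6 glioma line stably carrying human EP2 under a CMV promoter; the protocol text gives 20 µM as final concentration; 100% = response of wells given 1 µM PGE2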
NR2E3 ag-1: agonists of human NR2E3 nuclear receptor | Q9Y5X4 | CHO-S Gal4-NCOR/VP16-NR2E3 two-hybrid, luciferase | inhibition of corepressor binding, % at 3.98 µM | 360,000 compounds, 0.35% hits;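 active = inhibition above the mean of all tested compounds plus 3 SD, cut at about 70% in these data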;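 note: 0% = DMSO with NR2E3 transfected cells and 100% = cells lacking NR2E3 construct; higher means lower luciferase signal from less NR2E3 corepressor binding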
Target sequence (Q9Y5X4 whole entry, looked up, the tested form may be a part): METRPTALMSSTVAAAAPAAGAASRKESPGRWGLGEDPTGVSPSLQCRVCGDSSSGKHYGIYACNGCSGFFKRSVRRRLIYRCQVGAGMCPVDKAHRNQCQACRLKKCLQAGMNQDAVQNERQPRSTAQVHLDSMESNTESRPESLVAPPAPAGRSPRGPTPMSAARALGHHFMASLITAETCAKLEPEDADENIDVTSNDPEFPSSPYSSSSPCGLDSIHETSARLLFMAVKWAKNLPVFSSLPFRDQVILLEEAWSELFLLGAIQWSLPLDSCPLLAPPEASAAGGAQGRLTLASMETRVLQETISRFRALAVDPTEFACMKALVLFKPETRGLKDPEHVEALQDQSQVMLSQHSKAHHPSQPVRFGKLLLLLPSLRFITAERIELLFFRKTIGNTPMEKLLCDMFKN
NR2E3 ag-2: NR2E3 (human) agonism | Q9Y5X4 | GST-NR2E3/biotin-RetCOR TR-FRET, 1536-well | inhibition of corepressor binding, % at 4.78 µM | 320,000 compounds, 0.12% hits;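 active = percent inhibition above the cutoff of mean plus 3 SD of all tested compounds, set per screening campaign, cut at about 20% in these data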;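 note: 0% = DMSO wells and 100% = biotin wells as full block of FRET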
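Format: 1536-well format; test system: GST-NR2E3 and biotin-RetCOR proteins; read-out basis: percent inhibition of TR-FRET ratio; timing: 5 h incubation at 4 °C; detection: time-resolved FRET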
EP2 cAMP induct: human EP2 receptor cAMP induction, negative in counter-screens. shares compounds with EP2 mod. C6 glioma EP2 cells, cAMP HTRF induction; plus low (about EC15) PGE2 agonist. calls only at 20 µM (by protocol). 1,300 compounds, 47% hits;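 active = cAMP induction above 50% in the main assay while under 30% in all four parallel counter assays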;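 note: rat C6 glioma cells stably expressing human EP2 receptor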
An asterisk follows results filed as active; i = inactive; nt = not tested or not shown; + = active, no number; ! = repeats disagree. The list is not random: actives were taken first. Their share in the collection is about 1.3%.

SMILES	Furin inhibitor	EP2 antag	JMJD2C inh	EP2 mod	NR2E3 ag-1	NR2E3 ag-2	EP2 cAMP induct
CCOC(=O)Cc1csc(NC(=O)c2cc(=O)c3ccccc3o2)n1	-11.1	9.2	29.7	83.6*	-26.7	2.1	+
O=S(=O)(c1ccccc1)N(Cc1nc(-c2ccccc2)no1)C1CCCCC1	-11.2	14.8	-26.9	82.5*	-33.4	-1.5	+
Fc1ccc(C(c2ccc(F)cc2)N2CCN(C/C=C/c3ccccc3)CC2)cc1	-8.6	8.3	-4.4	45.6	3.2	3.9	i
COCCN(C(=O)c1ccccc1F)c1nnc(-c2cccnc2)s1	nt	8.2	nt	-10.2	nt	nt	nt
CCCCc1nnc(SCCSc2nnc(CCCC)n2N)n1N	-17.4	9.6	12.9	81.1*	3.2	-3.2	i
O=S(=O)(c1ccc2ccccc2c1)N(CC(O)CN1CCCC1)c1ccccc1 (stereo unspecified)	nt	6.7	nt	-50.9	nt	nt	nt
COc1ccc(OCC(=O)NC(=S)Nc2ccc3c4c(cccc24)CC3)cc1	-10.0	18.3	4.4	68.2*	-19.8	18.7	i
CN1CCN(c2ccccc2NC(=O)c2ccc(N3CCCC3)c([N+](=O)[O-])c2)CC1	-12.9	17.5	-4.4	-17.5	-31.7	-2.2	nt
O=C1CCN2C=Nc3sc4c(c3C2=N1)CCCC4	nt	4.6	nt	-10.2	nt	nt	nt
Brc1ccc(Cn2c(-c3cncs3)nc3ccccc32)cc1	-21.0	1.6	9.2	69.8*	-54.3	0.5	i
CCn1c2cc(C)sc2c2cnn(CC(=O)N(C)C)c(=O)c21	nt	nt	nt	-37.0	nt	nt	nt
CCCC(=O)C1=C(O)C(C(=O)OC)C(C)(C)CC1=Nc1cccc2ccccc12 (stereo unspecified)	-11.1	12.3	-0.3	77.5*	11.2	1.6	+
O=C(Nc1nc(-c2cccs2)c(-c2ccccc2)s1)c1ccco1	-19.7	4.7	2.5	73.2*	-10.0	-1.9	+
O=c1c2ccccc2c(=O)n(Cc2ccccc2)n1Cc1ccccc1	-3.2	3.0	4.5	66.4*	-15.7	1.9	+
C=CCOc1nc(-c2ccncc2)nc2ccccc12	4.1	9.1	3.1	69.2*	-4.8	-4.3	+
Cc1nn(C(C)C)c(C)c1CN(CCCN(C)C)Cc1ccco1	nt	3.2	nt	19.1	nt	nt	nt
COc1ccc(-c2c(C)nn3c(N4CCN(C(C)=O)CC4)cc(C)nc23)cc1	nt	0.5	nt	-30.9	nt	nt	nt
O=C(c1ccccc1)c1ccc(O)cc1O	-10.8	4.6	-11.3	-1.2	-28.8	0.4	nt
CC1CCN(c2nc3c(c(=O)[nH]c(=O)n3C)n2CC(C)CSc2nnnn2-c2ccccc2)CC1 (stereo unspecified)	-10.3	9.9	-1.0	68.0*	-13.0	0.6	i
Cc1sc2ncnc(N(C)Cc3cccs3)c2c1C	-21.7	14.0	1.6	52.0	15.2	-1.1	+
CCn1c(=O)oc2cc(S(=O)(=O)NCC3CC4CCC3C4)c(Cl)cc21 (stereo unspecified)	nt	5.3	nt	-95.2	nt	nt	nt
CCOC(=O)Cc1csc(NC(=O)CSc2nnc3c(C)cc4cc(OC)ccc4n23)n1	nt	20.0	nt	-12.8	nt	nt	nt
CCOP(=O)(OCC)c1nc(-c2ccccc2)oc1NCc1ccccc1	-17.2	4.4	-0.9	80.8*	-14.6	0.7	+
CC(=O)c1c(C)nc2ccc(Br)cc2c1-c1ccccc1	-8.3	4.7	2.0	56.7	-12.2	2.2	nt
Cc1ccc2c(c1)-c1nc3ccccc3cc1C2=NC1CCCCC1	-16.1	4.3	9.5	69.9*	-92.8	-1.4	i
SMILES	Furin inhibitor	EP2 antag	JMJD2C inh	EP2 mod	NR2E3 ag-1	NR2E3 ag-2	EP2 cAMP induct
Cc1[nH]nc2c1C(c1cc3cccc(C)c3[nH]c1=O)C(C#N)=C(N)O2 (stereo unspecified)	nt	9.8	nt	-102.5	nt	nt	nt
CC1=CC(C)(C)N(C(=O)Nc2ccccc2)c2ccccc21	-25.4	8.9	8.4	18.5	-2.2	6.9	nt
Cc1ccc(S(=O)(=O)c2c(C)cc(C)nc2N2CCOCC2)cc1	-13.9	8.6	9.1	-5.2	2.9	-3.1	nt
CC(=O)Nc1sc2c(c1C(c1ccccn1)N1CCCC1)CCCC2 (stereo unspecified)	-6.3	3.1	8.0	19.6	-14.2	6.1	nt
Cc1nn(CC(=O)NCc2ccco2)c(=O)c2cc3ccsc3n12	nt	nt	nt	1.8	nt	nt	nt
Cc1cc(C)c2cc(C)c(SCC(=O)NCc3ccco3)nc2c1	-18.7	7.4	2.0	76.6*	-16.1	2.4	+
Cc1cccc(C)c1OC(=O)C(c1ccccc1)c1ccccc1	-19.9	19.4	0.8	66.4*	25.0	3.3	i
CCn1c(=NC(=O)c2ccc(S(=O)(=O)N(C)C)cc2)sc2cccc(OC)c21	-13.6	11.8	17.6	75.8*	-15.5	1.6	i
Cc1cccc(CCNC(=O)c2cccc3c2C(=O)N(C2CCCCC2)C3)c1	nt	nt	12.6	nt	-27.7	3.4	nt
CCN=C1S/C(=C\c2ccc(O)c(OCC)c2)C(=O)N1CC	-7.3	7.7	1.4	81.3*	0.5	-2.8	i
O=S(=O)(/C=C/c1ccccc1)NC1CCCCCC1	-15.9	4.7	7.1	7.7	-23.3	-1.9	nt
CN(c1ccc(C(=O)N2CCCC2)cc1)S(C)(=O)=O	nt	13.3	nt	-2.5	nt	nt	nt
Cc1ccc(-c2cc(N)c(=O)n(CC(=O)N3CCCC3)n2)o1	nt	7.9	nt	-51.3	nt	nt	nt
COC(=O)CN1C(=O)C(O)=C(C(C)=O)C1c1cccc(F)c1 (stereo unspecified)	nt	6.0	nt	-7.4	nt	nt	nt
COc1ccccc1NC(=O)Cn1cnc2sc(C)c(-c3ccccc3)c2c1=O	nt	7.3	nt	-21.9	nt	nt	nt
COc1ccc(C(=O)c2ccccc2)c(O)c1	-18.3	3.0	-8.0	41.0	-3.0	0.9	+
CC(C)(C)n1nnnc1C(c1ccncc1)N(Cc1ccccc1)Cc1ccco1 (stereo unspecified)	-22.1	25.3	-0.5	70.5*	-28.5	-4.2	i
CC(C)OC(=O)CC12CN3CC(CC(=O)OC(C)C)(CN(C1)C(=O)c1ccccc1C3=O)C2	nt	9.4	nt	-18.2	nt	nt	nt
CCOC(=O)c1c(NC(=O)CN2C(=O)NC3(CCC(CC)CC3)C2=O)sc(C)c1-c1ccc(C)cc1 (stereo unspecified)	-27.4	3.1	4.8	23.5	2.6	2.9	nt
Cc1noc(C)c1CSc1nc2[nH]ncc2c(=O)n1-c1ccccc1	-21.2	22.4	-0.8	30.7	-24.4	3.6	nt
O=C(NC1CCCCC1)c1nc2ncccn2n1	nt	10.9	nt	-32.7	nt	nt	nt
Cn1c(=O)c2c(SC3CCCC3)nc(C3CC3)nc2n(C)c1=O	-15.7	10.8	-0.1	79.1*	-7.0	3.8	+
CC1C(c2ccccc2)N(C)C(c2ccccc2)C(C)C1(O)C#Cc1ccccc1 (stereo unspecified)	-17.3	17.9	nt	65.7*	-2.8	-1.3	+
COc1cc2ccccc2cc1C(=O)NC(=S)Nc1cccc(C(=O)O)c1	-20.1	3.4	-0.1	95.5*	-108.3	3.7	+
